The source made the active and inactive calls. The calls are words filed in the database; no cut-off is given here.
Test system: Mus musculus
Assay: Anticonvulsant activity in ip dosed albino mouse assessed as protection against subcutaneous metrazole-induced seizures
Assay type: functional, organism-based
Conditions: not given
Method in brief: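 Male albino Carworth Farms No. 1 mice, dosed intraperitoneally; subcutaneous metrazol seizure model run by previously reported methods under the NIH Anticonvulsant Screening Program; protection against seizures scored.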

Structure (SMILES) | Activity
CC(=O)N[C@H](COCCN=C=S)C(=O)NCc1ccccc1 | inactive
CC(=O)N[C@@H](COCCN=C=S)C(=O)NCc1ccccc1 | inactive
CCC1(c2ccccc2)C(=O)NC(=O)NC1=O [PHENOBARBITAL] | inactive
C#Cc1ccc(CNC(=O)[C@@H](COCCN=C=S)NC(C)=O)cc1 | inactive
C#Cc1ccc(CNC(=O)[C@@H](COC)NC(C)=O)cc1 | inactive
C#CCOC[C@@H](NC(C)=O)C(=O)NCc1ccc(N=C=S)cc1 | inactive
CC(=O)N[C@@H](COCCN=[N+]=[N-])C(=O)NCc1ccccc1 | inactive
CC(=O)N[C@@H](CO)C(=O)NCc1ccc(N=C=S)cc1 | inactive
C#CCOC[C@H](NC(C)=O)C(=O)NCc1ccccc1 | inactive
CC(=O)N[C@H](COCCN=[N+]=[N-])C(=O)NCc1ccc(N=C=S)cc1 | inactive

Biological target: Dihydropyrimidinase-related protein 2 (Mus musculus) (UniProt O08553)
Assay: Binding affinity to CRMP2 in ICR mouse brain […] at 5 uM by Western blot analysis in presence of rhodamine-containing 4-(3,6,9,12-tetraoxapentadec-14-ynylcarbamoyl)-2-(3,6-bis(dimethylamino)xanthylium-9-yl)benzoate
Assay type: tissue-based
Conditions: not given
Method in brief: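 Soluble brain proteome from male 2-month ICR mice was Dounce-homogenized in 50 mM HEPES pH 7.4. It was spun at 1200 × g for 12 min, then at 100,000 × g for 1 h at 4 °C, and exchanged into pH 8.0 HEPES. Aliquots (2.0 mg/mL protein) got 5 μM agent for 30 min at RT. Click reaction used rhodamine-alkyne 50 μM, TCEP 1 mM, TBTA 200 μM, CuSO4 1 mM, 1 h RT. Read-out: SDS-PAGE, in-gel fluorescence (ex 555/em 580 nm).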

Structure (SMILES) | Activity
CC(=O)N[C@H](COCCN=[N+]=[N-])C(=O)NCc1ccc(N=C=S)cc1 | Active

Test system: Rattus norvegicus
Assay: Anticonvulsant activity in po dosed Sprague-Dawley rat assessed as protection against subcutaneous metrazole-induced seizures
Assay type: functional, organism-based
Conditions: not given
Method in brief: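 Male albino Sprague-Dawley rats, oral dosing; subcutaneous metrazol seizure test by previously reported methods within the NIH Anticonvulsant Screening Program.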

Structure (SMILES) | Activity
CC(=O)N[C@H](COCCN=C=S)C(=O)NCc1ccccc1 | inactive
CC(=O)N[C@@H](COCCN=C=S)C(=O)NCc1ccccc1 | inactive
CCC1(c2ccccc2)C(=O)NC(=O)NC1=O [PHENOBARBITAL] | inactive
C#Cc1ccc(CNC(=O)[C@@H](COCCN=C=S)NC(C)=O)cc1 | inactive
C#Cc1ccc(CNC(=O)[C@@H](COC)NC(C)=O)cc1 | inactive
C#CCOC[C@@H](NC(C)=O)C(=O)NCc1ccc(N=C=S)cc1 | inactive
CC(=O)N[C@@H](COCCN=[N+]=[N-])C(=O)NCc1ccccc1 | inactive
CC(=O)N[C@@H](CO)C(=O)NCc1ccc(N=C=S)cc1 | inactive
C#CCOC[C@H](NC(C)=O)C(=O)NCc1ccccc1 | inactive
CC(=O)N[C@H](COCCN=[N+]=[N-])C(=O)NCc1ccc(N=C=S)cc1 | inactive

Test system: Rattus norvegicus
Assay: Neurotoxicity in po dosed Sprague-Dawley rat assessed as time of peak effect by rotarod test
Assay type: toxicity, organism-based
Conditions: in vivo

Structure (SMILES) | Time
CC(=O)N[C@H](COCCN=C=S)C(=O)NCc1ccccc1 | 4 h
CCC1(c2ccccc2)C(=O)NC(=O)NC1=O [PHENOBARBITAL] | 0.5 h
C#Cc1ccc(CNC(=O)[C@@H](COC)NC(C)=O)cc1 | 0.5 h

Test system: Mus musculus
Assay: Anticonvulsant activity against maximal electroshock-induced seizures in ip dosed albino mouse assessed as time of peak effect
Assay type: functional
Conditions: not given

Structure (SMILES) | Time
CC(=O)N[C@H](COCCN=C=S)C(=O)NCc1ccccc1 | 0.5 h
CC(=O)N[C@@H](COCCN=C=S)C(=O)NCc1ccccc1 | 0.5 h
CCC1(c2ccccc2)C(=O)NC(=O)NC1=O [PHENOBARBITAL] | 1 h
C#Cc1ccc(CNC(=O)[C@@H](COC)NC(C)=O)cc1 | 0.5 h
C#CCOC[C@@H](NC(C)=O)C(=O)NCc1ccc(N=C=S)cc1 | 1 h
CC(=O)N[C@H](COCCN=[N+]=[N-])C(=O)NCc1ccc(N=C=S)cc1 | 4 h

Test system: Rattus norvegicus
Assay: Anticonvulsant activity in po dosed Sprague-Dawley rat assessed as protection against maximal electroshock-induced seizures
Assay type: functional
Conditions: not given
Method in brief: (§1)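 Male rodents screened through the NIH Anticonvulsant Screening Program: albino Carworth Farms No. 1 mice given compound ip, albino Sprague-Dawley rats given compound po. Maximal electroshock test: tonic hindlimb seizures were induced by corneal electrical stimulation. ED50 is given in mg/kg.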

Structure (SMILES) | ED50
CC(=O)N[C@H](COCCN=C=S)C(=O)NCc1ccccc1 | < 30 mg/kg
CC(=O)N[C@@H](COCCN=C=S)C(=O)NCc1ccccc1 | < 30 mg/kg
CCC1(c2ccccc2)C(=O)NC(=O)NC1=O [PHENOBARBITAL] | 9.1 mg/kg
C#CCOC[C@@H](NC(C)=O)C(=O)NCc1ccc(N=C=S)cc1 | > 30 mg/kg
CC(=O)N[C@@H](CO)C(=O)NCc1ccc(N=C=S)cc1 | 180 mg/kg
C#CCOC[C@H](NC(C)=O)C(=O)NCc1ccccc1 | 30 mg/kg

Test system: Mus musculus
Assay: Anticonvulsant activity in ip dosed albino mouse assessed as protection against maximal electroshock-induced seizures
Assay type: functional
Conditions: not given
Method in brief: as §1

Structure (SMILES) | ED50
CC(=O)N[C@H](COCCN=C=S)C(=O)NCc1ccccc1 | > 300 mg/kg
CC(=O)N[C@@H](COCCN=C=S)C(=O)NCc1ccccc1 | > 300 mg/kg
CCC1(c2ccccc2)C(=O)NC(=O)NC1=O [PHENOBARBITAL] | 22 mg/kg
C#Cc1ccc(CNC(=O)[C@@H](COC)NC(C)=O)cc1 | 3 mg/kg
C#CCOC[C@@H](NC(C)=O)C(=O)NCc1ccc(N=C=S)cc1 | 45 mg/kg
CC(=O)N[C@@H](COCCN=[N+]=[N-])C(=O)NCc1ccccc1 | > 300 mg/kg
CC(=O)N[C@@H](CO)C(=O)NCc1ccc(N=C=S)cc1 | 100 mg/kg
C#CCOC[C@H](NC(C)=O)C(=O)NCc1ccccc1 | > 300 mg/kg
CC(=O)N[C@H](COCCN=[N+]=[N-])C(=O)NCc1ccc(N=C=S)cc1 | 100 mg/kg

Test system: not listed separately
Assay: Neurotoxicity in po dosed Sprague-Dawley rat by rotarod test
Assay type: toxicity, organism-based
Conditions: in vivo

Structure (SMILES) | TD50
CC(=O)N[C@H](COCCN=C=S)C(=O)NCc1ccccc1 | > 30 mg/kg
C#Cc1ccc(CNC(=O)[C@@H](COC)NC(C)=O)cc1 | < 30 mg/kg
C#CCOC[C@@H](NC(C)=O)C(=O)NCc1ccc(N=C=S)cc1 | > 30 mg/kg
CC(=O)N[C@@H](CO)C(=O)NCc1ccc(N=C=S)cc1 | > 30 mg/kg
C#CCOC[C@H](NC(C)=O)C(=O)NCc1ccccc1 | > 30 mg/kg

Biological target: Dihydropyrimidinase-related protein 2 (Mus musculus) (UniProt O08553)
Assay: Binding affinity to CRMP2 in ICR mouse brain […] at 5 uM by Western blot analysis in presence of rhodamine-containing 4-(3-azidopropylcarbamoyl)-2-(3,6-bis(dimethylamino)xanthylium-9-yl)benzoate
Assay type: tissue-based
Conditions: not given

Structure (SMILES) | Activity
C#Cc1ccc(CNC(=O)[C@@H](COCCN=C=S)NC(C)=O)cc1 | inactive
C#CCOC[C@@H](NC(C)=O)C(=O)NCc1ccc(N=C=S)cc1 | Active

Test system: Mus musculus
Assay: Anticonvulsant activity against 6 Hz electric shock-induced seizures in ip dosed albino mouse assessed as time of peak effect
Assay type: functional
Conditions: not given

Structure (SMILES) | Time
C#CCOC[C@@H](NC(C)=O)C(=O)NCc1ccc(N=C=S)cc1 | 0.5 h

Test system: Mus musculus
Assay: Neurotoxicity in ip dosed albino mouse assessed as time of peak effect by rotarod test
Assay type: toxicity, organism-based
Conditions: in vivo

Structure (SMILES) | Time
CC(=O)N[C@@H](COCCN=C=S)C(=O)NCc1ccccc1 | 0.5 h
CCC1(c2ccccc2)C(=O)NC(=O)NC1=O [PHENOBARBITAL] | 0.5 h
C#Cc1ccc(CNC(=O)[C@@H](COC)NC(C)=O)cc1 | 0.5 h
C#CCOC[C@@H](NC(C)=O)C(=O)NCc1ccc(N=C=S)cc1 | 0.25 h
CC(=O)N[C@H](COCCN=[N+]=[N-])C(=O)NCc1ccc(N=C=S)cc1 | 0.5 h

Test system: not listed separately
Assay: Neurotoxicity in ip dosed albino mouse by rotarod test
Assay type: toxicity, organism-based
Conditions: in vivo

Structure (SMILES) | TD50
CC(=O)N[C@H](COCCN=C=S)C(=O)NCc1ccccc1 | 30 mg/kg
CC(=O)N[C@@H](COCCN=C=S)C(=O)NCc1ccccc1 | 30 mg/kg
C#Cc1ccc(CNC(=O)[C@@H](COC)NC(C)=O)cc1 | 10 mg/kg
C#CCOC[C@@H](NC(C)=O)C(=O)NCc1ccc(N=C=S)cc1 | 110 mg/kg
CC(=O)N[C@@H](COCCN=[N+]=[N-])C(=O)NCc1ccccc1 | > 300 mg/kg
CC(=O)N[C@@H](CO)C(=O)NCc1ccc(N=C=S)cc1 | 30 mg/kg
C#CCOC[C@H](NC(C)=O)C(=O)NCc1ccccc1 | > 300 mg/kg
CC(=O)N[C@H](COCCN=[N+]=[N-])C(=O)NCc1ccc(N=C=S)cc1 | 100 mg/kg

Test system: Mus musculus
Assay: Protective index, ratio of TD50 for ip dosed albino mouse to ED50 for protection against maximal electroshock-induced seizures in ip dosed albino mouse
Assay type: functional
Conditions: not given

Structure (SMILES) | Ratio TD50/ED50
C#CCOC[C@@H](NC(C)=O)C(=O)NCc1ccc(N=C=S)cc1 | 2.4

Biological target: Dihydropyrimidinase-related protein 2 (Mus musculus) (UniProt O08553)
Assay: Binding affinity to CRMP2 in ICR mouse brain […] at 5 uM by in-gel tryptic digestion analysis in presence of rhodamine-containing 4-(3-azidopropylcarbamoyl)-2-(3,6-bis(dimethylamino)xanthylium-9-yl)benzoate
Assay type: tissue-based
Conditions: not given
Method in brief: (§2)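 Brain soluble fraction from male 2-month ICR mice was Dounce-homogenized in 50 mM HEPES pH 7.4 and spun at 1200 × g then 100,000 × g at 4 °C. The fraction was exchanged into HEPES pH 8.0 at 2.0 mg/mL, treated with agent (5 μM, 30 min, room temperature), then clicked to rhodamine-azide (50 μM) with TCEP 1 mM, TBTA 200 μM and CuSO4 1 mM for 1 h. After SDS-PAGE, the ~62 kDa band was trypsin-digested, iTRAQ-labelled and analysed by LC-MS/MS.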

Structure (SMILES) | Activity
C#CCOC[C@@H](NC(C)=O)C(=O)NCc1ccc(N=C=S)cc1 | Active

Test system: Mus musculus
Assay: Anticonvulsant activity in ip dosed albino mouse assessed as protection against 6 Hz electric shock-induced seizures
Assay type: functional
Conditions: not given
Method in brief: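 6 Hz psychomotor seizure test in mice dosed ip, with stimulation at 32 mA.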

Structure (SMILES) | ED50
C#CCOC[C@@H](NC(C)=O)C(=O)NCc1ccc(N=C=S)cc1 | 53 mg/kg
C#CCOC[C@H](NC(C)=O)C(=O)NCc1ccccc1 | > 30 mg/kg

Test system: Rattus norvegicus
Assay: Anticonvulsant activity against maximal electroshock-induced seizures in po dosed Sprague-Dawley rat assessed as time of peak effect
Assay type: functional
Conditions: not given

Structure (SMILES) | Time
CC(=O)N[C@H](COCCN=C=S)C(=O)NCc1ccccc1 | 4 h
CC(=O)N[C@@H](COCCN=C=S)C(=O)NCc1ccccc1 | 4 h
CCC1(c2ccccc2)C(=O)NC(=O)NC1=O [PHENOBARBITAL] | 5 h

Biological target: Dihydropyrimidinase-related protein 2 (Mus musculus) (UniProt O08553)
Assay: Binding affinity to CRMP2 in ICR mouse brain […] at 5 uM by mass spectrometry in presence of rhodamine-containing 4-(3-azidopropylcarbamoyl)-2-(3,6-bis(dimethylamino)xanthylium-9-yl)benzoate
Assay type: tissue-based
Conditions: not given
Method in brief: as §2

Structure (SMILES) | Activity
C#CCOC[C@@H](NC(C)=O)C(=O)NCc1ccc(N=C=S)cc1 | Active

— ChEMBL document CHEMBL1156246 (J Med Chem, 2009)
